# Test results: ChEMBL document CHEMBL1141291, “Bioactive constituents of the roots of Polyalthia cerasoides” (J Nat Prod, 2007)
# The source made the active and inactive calls. The rule behind the calls is not given here.
# Assays:
# Plasmodium falciparum = experiment: Antimalarial activity against multidrug-resistant Plasmodium falciparum K1 in [3H]hypoxanthine incorporation microculture radioisotope assay; assay type: functional, organism-based
# Summary of the method: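 P. falciparum K1 maintained in culture by the Trager and Jensen method. Growth was measured in vitro by [3H]-hypoxanthine uptake in a microculture radioisotope format (Desjardins method). IC50 is the concentration giving 50% reduction in parasite growth. Artemisinin was the standard.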
# [1] = tested on: Mycobacterium tuberculosis; experiment: Antituberculosis activity against Mycobacterium tuberculosis H37Ra by microplate alamar blue assay; assay type: functional
# KB = experiment: Cytotoxicity against human KB cells; assay type: functional, cell-based
# Summary of the method: (§1)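 Tested on human epidermoid carcinoma (KB), breast cancer (BC1) and small cell lung cancer (NCI-H187) cell lines. Growth was read by a colorimetric method following Skehan and co-workers. Ellipticine was run as the reference substance.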
# [2] = Cytotoxicity against human BC1 cells; assay type: functional, cell-based; summary of the method: as §1
# NCI-H187 = experiment: Cytotoxicity against human NCI-H187 cells; assay type: functional, cell-based; summary of the method: as §1
Compound,IC50 (Plasmodium falciparum) [µg/mL],Activity [1],IC50 (KB) [µg/mL],IC50 [2] [µg/mL],IC50 (NCI-H187) [µg/mL],MIC [1] [µg/mL],Activity (Plasmodium falciparum)
C=C1CC[C@@H]2O[C@]2(C)CC[C@@H]2[C@@H]1CC2(C)C,2.8,inactive,> 5,> 5,19.5,–,–
Cc1c2ccncc2c(C)c2c1[nH]c1ccccc12 [ELLIPTECINE],–,–,0.36,0.26,0.32,–,–
COc1ccc2c(c1)c(-c1c3c4c(cc5c(c4c4ccc(OC)cc14)OCO5)CCN3)c1c3c(cc4c(c32)OCO4)CCN1 [BIDEBILINE E],4.2,–,–,–,–,6.25,–
COc1ccc(C[C@H]2c3cc(OC)c(OC)cc3CCN2C)cc1O [LAUDANIDINE],7,inactive,> 5,> 5,> 5,–,–
CCCCC#CC#CC#CCCCCCCCC(=O)O,5,–,> 5,13,> 5,6.25,–
NNC(=O)c1ccncc1 [ISONIAZID],–,–,–,–,–,0.05,–
COc1cc2c(cc1O)[C@H](Cc1ccc(OC)c(OC)c1)N(C)CC2 [CODAMINE],4.2,inactive,> 5,> 5,> 5,–,–
C/C1=C\CC/C(C)=C/CC(C)(C)/C=C/C1 [ALPHA-HUMULONE],–,–,> 5,> 5,> 5,6.25,inactive
C[C@@H]1CC[C@H]2[C@@H](C)C(=O)O[C@@H]3O[C@@]4(C)CC[C@@H]1[C@]32OO4 [ARTEMISININ],0.001,–,–,–,–,–,–
NC[C@H]1O[C@H](O[C@H]2[C@H](O)[C@@H](O[C@H]3O[C@H](CO)[C@@H](O)[C@H](N)[C@H]3O)[C@H](N)C[C@@H]2N)[C@H](O)[C@@H](O)[C@@H]1O.O=S(=O)(O)O [KANAMYCIN SULFATE],–,–,–,–,–,2.5,–
